ID/g, IC50 and EC50 data for 20 compounds are collected here from ChEMBL document CHEMBL1143592, “N-terminal sugar conjugation and C-terminal Thr-for-Thr(ol) exchange in radioiodinated Tyr3-octreotide: effect on cellular ligand trafficking in vitro and tumor accumulation in vivo” (J Med Chem, 2005).

In test [1] the target is Somatostatin receptor type 2 (Rattus norvegicus) (UniProt P30680). The experiment in a line: In vivo tumor accumulation was determined in nude mice bearing rat pancreatic AR42J tumor cell expressed with somatostatin receptor type 2;60 min p.i.; (n=3-5). The following applies: AR-42J. In kind it is functional, organism-based. A digest of the protocol: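 Female Swiss nu/nu mice, 6–8 weeks, were inoculated s.c. in the flank with (2.5–5) × 10⁶ AR42J cells in serum-free RPMI 1640 and used after 10 days (tumors 150–500 mg). About 370 kBq of radioiodinated peptide in 100 µL PBS pH 7.4 was given i.v. into the tail vein. Tumor was excised 60 min p.i. and gamma-counted; results are % ID/g.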
Sequence of Somatostatin receptor type 2 (Rattus norvegicus) (P30680 whole entry): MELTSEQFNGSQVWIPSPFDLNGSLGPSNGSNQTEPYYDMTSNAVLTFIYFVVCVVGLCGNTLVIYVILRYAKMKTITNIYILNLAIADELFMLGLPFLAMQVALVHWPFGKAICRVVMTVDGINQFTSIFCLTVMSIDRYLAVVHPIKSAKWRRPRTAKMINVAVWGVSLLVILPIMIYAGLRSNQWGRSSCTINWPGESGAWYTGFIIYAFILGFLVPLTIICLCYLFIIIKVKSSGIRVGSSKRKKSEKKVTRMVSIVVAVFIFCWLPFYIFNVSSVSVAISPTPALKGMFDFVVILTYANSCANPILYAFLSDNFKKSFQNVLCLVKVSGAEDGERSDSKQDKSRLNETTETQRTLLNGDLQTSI

The target in test [2] is Somatostatin receptor type 4 (Homo sapiens, UniProt P31391). The experiment in a line: In vitro inhibition of [125I][Leu8,D-Trp22,Tyr25] somatostatin 28 binding to human somatostatin receptor type 4 expressed in CCL39 cells; (n=3). Format: cell-based. A digest of the protocol: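 Membrane pellets from CCL39 cells stably expressing hsst4 were sectioned onto slides for receptor autoradiography. Full displacement of the universal somatostatin radioligand used unlabeled peptide at 0.1–1000 nM, with somatostatin 28 run in parallel at the same concentrations. Values are mean ± SD.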
Sequence of Somatostatin receptor type 4 (P31391 whole entry): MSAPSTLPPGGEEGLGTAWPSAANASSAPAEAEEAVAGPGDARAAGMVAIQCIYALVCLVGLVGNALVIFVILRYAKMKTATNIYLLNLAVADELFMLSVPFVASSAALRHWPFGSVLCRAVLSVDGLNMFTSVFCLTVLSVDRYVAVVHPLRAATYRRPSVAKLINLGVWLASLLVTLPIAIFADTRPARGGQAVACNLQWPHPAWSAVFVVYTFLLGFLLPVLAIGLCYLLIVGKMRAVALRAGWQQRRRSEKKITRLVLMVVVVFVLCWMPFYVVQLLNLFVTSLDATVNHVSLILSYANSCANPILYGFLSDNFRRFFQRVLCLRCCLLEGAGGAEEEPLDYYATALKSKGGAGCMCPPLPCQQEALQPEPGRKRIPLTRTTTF

The target in test [3] is Somatostatin receptor type 5 (Homo sapiens, UniProt P35346). As to the kind of experiment: In vitro inhibition of [125I][Leu8,D-Trp22,Tyr25] somatostatin 28 binding to human somatostatin receptor type 5 expressed in CHO-K1 cells; (n=3). In kind it is cell-based.
Sequence of Somatostatin receptor type 5 (P35346 whole entry): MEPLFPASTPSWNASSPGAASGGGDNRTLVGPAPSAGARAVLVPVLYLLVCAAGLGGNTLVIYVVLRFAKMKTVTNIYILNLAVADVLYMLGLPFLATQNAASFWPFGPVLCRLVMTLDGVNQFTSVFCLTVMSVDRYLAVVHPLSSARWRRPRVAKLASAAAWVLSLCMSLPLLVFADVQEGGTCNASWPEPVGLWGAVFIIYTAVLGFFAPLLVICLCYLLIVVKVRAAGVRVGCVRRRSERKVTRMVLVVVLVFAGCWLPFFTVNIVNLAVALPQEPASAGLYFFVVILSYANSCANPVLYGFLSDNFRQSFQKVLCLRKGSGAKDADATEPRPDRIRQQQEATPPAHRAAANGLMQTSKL
The target of test [4] is T1, Somatostatin receptor type 2 (Homo sapiens, UniProt P30874). The experiment in a line: In vitro inhibition of [125I][Leu8,D-Trp22,Tyr25] somatostatin 28 binding to human somatostatin receptor type 2 expressed in CCL39 cells; (n=3). In kind it is cell-based.
T1 sequence (P30874 whole entry): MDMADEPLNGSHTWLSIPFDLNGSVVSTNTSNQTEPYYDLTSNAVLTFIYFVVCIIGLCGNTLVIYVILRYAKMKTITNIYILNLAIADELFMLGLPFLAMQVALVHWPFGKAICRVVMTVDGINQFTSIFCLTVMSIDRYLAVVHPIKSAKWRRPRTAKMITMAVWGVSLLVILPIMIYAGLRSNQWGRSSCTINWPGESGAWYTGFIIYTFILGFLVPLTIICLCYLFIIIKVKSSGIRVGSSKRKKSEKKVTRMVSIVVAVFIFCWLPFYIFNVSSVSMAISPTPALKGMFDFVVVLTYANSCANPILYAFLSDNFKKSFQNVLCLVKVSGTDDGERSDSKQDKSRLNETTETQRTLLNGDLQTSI
The target in test [5] is Somatostatin receptor type 3 (Homo sapiens, UniProt P32745). As to the kind of experiment: In vitro inhibition of [125I][Leu8,D-Trp22,Tyr25] somatostatin 28 binding to human somatostatin receptor type 3 expressed in CCL39 cells; (n=3). Format: cell-based.
Sequence of Somatostatin receptor type 3 (P32745 whole entry): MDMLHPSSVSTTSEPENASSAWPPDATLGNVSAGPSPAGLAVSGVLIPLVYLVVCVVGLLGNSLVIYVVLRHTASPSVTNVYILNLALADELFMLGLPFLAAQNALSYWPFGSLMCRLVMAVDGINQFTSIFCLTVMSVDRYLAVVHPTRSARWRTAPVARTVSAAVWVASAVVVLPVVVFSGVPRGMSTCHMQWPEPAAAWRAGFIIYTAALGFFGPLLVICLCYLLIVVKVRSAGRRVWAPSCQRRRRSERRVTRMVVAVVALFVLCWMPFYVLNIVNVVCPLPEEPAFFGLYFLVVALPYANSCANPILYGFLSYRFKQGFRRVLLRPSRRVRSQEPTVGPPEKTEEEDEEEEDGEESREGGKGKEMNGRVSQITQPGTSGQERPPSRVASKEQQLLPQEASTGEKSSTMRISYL
Test [6] addresses Somatostatin receptor type 1 (Homo sapiens, UniProt P30872). The experiment in a line: In vitro inhibition of [125I][Leu8,D-Trp22,Tyr25] somatostatin 28 binding to human somatostatin receptor type 1 expressed in CHO-K1 cells; (n=3). In kind it is cell-based.
Test [7] concerns the target T1, Somatostatin receptor type 2. As to the kind of experiment: Relative effective concentration against human somatostatin receptor type 2 expressed in CHO cells; (n=3). The following applies: cho. In kind it is cell-based. The method, boiled down: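 Dual-tracer internalization in CHO cells stably expressing N-terminally tagged hsst2 (90000–120000 cells/well, plated the day before). Acid wash at pH 5 removed surface-bound activity; nonspecific uptake was taken with 5 µM TOC; triplicates. EC50 is expressed relative to [125I]TOC.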

Setting [8] is: tested as the 123I-labelled form.

Where only a bound is given, the exact number is not on record here.

Sequence of Somatostatin receptor type 1 (P30872 whole entry): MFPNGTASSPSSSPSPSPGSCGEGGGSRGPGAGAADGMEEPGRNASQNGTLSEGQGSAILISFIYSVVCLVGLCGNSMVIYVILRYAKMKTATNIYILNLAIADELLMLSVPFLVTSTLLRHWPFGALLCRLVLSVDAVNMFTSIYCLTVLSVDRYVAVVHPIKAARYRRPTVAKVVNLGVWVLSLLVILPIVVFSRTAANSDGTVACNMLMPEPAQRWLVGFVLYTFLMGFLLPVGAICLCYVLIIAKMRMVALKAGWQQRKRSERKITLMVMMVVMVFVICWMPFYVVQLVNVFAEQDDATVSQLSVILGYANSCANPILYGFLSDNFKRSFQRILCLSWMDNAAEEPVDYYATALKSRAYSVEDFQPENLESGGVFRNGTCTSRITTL

Turning to `C[C@@H](O)[C@H](NC(=O)[C@@H]1CSSC[C@H](NC(=O)[C@H](Cc2ccccc2)NC[C@]2(O)OC[C@H](O)[C@@H](O[C@@H]3O[C@@H](CO)[C@@H](O)[C@H](O)[C@@H]3O)[C@@H]2O)C(=O)N[C@@H](Cc2ccc(O)c(I)c2)C(=O)N[C@H](Cc2c[nH]c3ccccc23)C(=O)N[C@@H](CCCCN)C(=O)N[C@@H]([C@@H](C)O)C(=O)N1)C(=O)O`, the ID/g in test [1] (setting [8]) stood at 11.2%.

Take GALLIUM OXODOTREOTIDE: the IC50 in test [2] is 300 nM; in test [3], 377 nM; in test [4], 0.2 nM; in test [5] (ccl39), more than 1000 nM; in test [6] (cho-k1), more than 10000 nM.

`C[C@@H](O)[C@H](CO)NC(=O)[C@@H]1CSSC[C@H](NC(=O)[C@H](Cc2ccccc2)NC[C@]2(O)OC[C@H](O)[C@@H](O[C@@H]3O[C@@H](CO)[C@@H](O[C@@H]4O[C@@H](CO)[C@@H](O)[C@H](O)[C@@H]4O)[C@H](O)[C@@H]3O)[C@@H]2O)C(=O)N[C@@H](Cc2ccc(O)c(I)c2)C(=O)N[C@H](Cc2c[nH]c3ccccc23)C(=O)N[C@@H](CCCCN)C(=O)N[C@@H]([C@@H](C)O)C(=O)N1` returned an ID/g in test [1] (setting [8]) of 4.9%.

For `C[C@@H](O)[C@H](NC(=O)[C@@H]1CSSC[C@H](NC(=O)[C@@H](Cc2ccccc2)NC[C@]2(O)OC[C@H](O)[C@@H](O[C@@H]3O[C@@H](CO)[C@@H](O[C@@H]4O[C@@H](CO)[C@@H](O)[C@H](O)[C@@H]4O)[C@H](O)[C@@H]3O)[C@@H]2O)C(=O)N[C@@H](Cc2ccc(O)c(I)c2)C(=O)N[C@H](Cc2c[nH]c3ccccc23)C(=O)N[C@@H](CCCCN)C(=O)N[C@@H]([C@@H](C)O)C(=O)N1)C(=O)O`, the IC50 is 823 nM in test [2]; 327 nM in test [3]; 0.95 nM in test [4]; 823 nM in test [5] (ccl39); more than 10000 nM in test [6] (cho-k1).

`C[C@@H](O)[C@H](CO)NC(=O)[C@@H]1CSSC[C@H](NC(=O)[C@@H](Cc2ccccc2)NC[C@]2(O)OC[C@H](O)[C@@H](O)[C@@H]2O)C(=O)N[C@@H](Cc2ccc(O)c([123I])c2)C(=O)N[C@H](Cc2c[nH]c3ccccc23)C(=O)N[C@@H](CCCCN)C(=O)N[C@@H]([C@@H](C)O)C(=O)N1` returned an EC50 in test [7] of 1.43 nM.

Turning to EDOTREOTIDE YTTRIUM, the half-inhibitory concentration (IC50) in test [2] and in test [6] (cho-k1) was more than 10000 nM throughout.

In the case of `C[C@@H](O)[C@H](NC(=O)[C@@H]1CSSC[C@H](NC(=O)[C@@H](Cc2ccccc2)NC[C@@]2(O)OC[C@@H](O)[C@@H](O)[C@@H]2O)C(=O)N[C@@H](Cc2ccc(O)c(I)c2)C(=O)N[C@H](Cc2c[nH]c3ccccc23)C(=O)N[C@@H](CCCCN)C(=O)N[C@@H]([C@@H](C)O)C(=O)N1)C(=O)O`, the IC50 in test [2] is 1030 nM; in test [3], 521 nM; in test [4], 2 nM; in test [5] (ccl39), more than 1000 nM; in test [6] (cho-k1), more than 1000 nM.

Consider `C[C@@H](O)[C@H](CO)NC(=O)[C@@H]1CSSC[C@H](NC(=O)[C@@H](Cc2ccccc2)NC[C@]2(O)OC[C@H](O)[C@@H](O[C@@H]3O[C@@H](CO)[C@@H](O[C@@H]4O[C@@H](CO)[C@@H](O)[C@H](O)[C@@H]4O)[C@H](O)[C@@H]3O)[C@@H]2O)C(=O)N[C@@H](Cc2ccc(O)c(I)c2)C(=O)N[C@H](Cc2c[nH]c3ccccc23)C(=O)N[C@@H](CCCCN)C(=O)N[C@@H]([C@@H](C)O)C(=O)N1`, for which the half-inhibitory concentration (IC50) in test [2] is more than 1000 nM; in test [3], 110 nM; in test [4], 1.1 nM; in test [5] (ccl39) it was 210 nM; in test [6] (cho-k1), more than 10000 nM.

In the case of `C[C@@H](O)[C@@H]1NC(=O)[C@H](CCCCN)NC(=O)[C@@H](Cc2c[nH]c3ccccc23)NC(=O)[C@H](Cc2ccc(O)c(I)c2)NC(=O)[C@@H](NC(=O)[C@@H](Cc2ccccc2)NC[C@]2(O)OC[C@H](O)[C@@H](O)[C@@H]2O)CSSC[C@@H](C(=O)N[C@H](CO)[C@@H](C)O)NC1=O`, the half-maximal inhibitory concentration (IC50) was 837 nM in test [2]; 64 nM in test [3]; 2.2 nM in test [4]; 357 nM in test [5] (ccl39); more than 1000 nM in test [6] (cho-k1).

The compound `C[C@@H](O)[C@H](NC(=O)[C@@H]1CSSC[C@H](NC(=O)[C@H](Cc2ccccc2)NC[C@]2(O)OC[C@H](O)[C@@H](O[C@@H]3O[C@@H](CO)[C@@H](O[C@@H]4O[C@@H](CO)[C@@H](O)[C@H](O)[C@@H]4O)[C@H](O)[C@@H]3O)[C@@H]2O)C(=O)N[C@@H](Cc2ccc(O)c(I)c2)C(=O)N[C@H](Cc2c[nH]c3ccccc23)C(=O)N[C@@H](CCCCN)C(=O)N[C@@H]([C@@H](C)O)C(=O)N1)C(=O)O` gave an ID/g in test [1] (setting [8]) of 25.1%.

For `C[C@@H](O)[C@H](NC(=O)[C@@H]1CSSC[C@H](NC(=O)[C@@H](Cc2ccccc2)NC(=O)CN2CCN(CC(=O)O)CCN(CC(=O)O)CCN(CC(=O)O)CC2)C(=O)N[C@@H](Cc2ccc(O)cc2)C(=O)N[C@H](Cc2c[nH]c3ccccc23)C(=O)N[C@@H](CCCCN)C(=O)N[C@@H]([C@@H](C)O)C(=O)N1)C(=O)O`, the IC50 in test [5] is more than 1000 nM; in test [6], more than 10000 nM.

As to `C[C@@H](O)[C@H](CO)NC(=O)[C@@H]1CSSC[C@H](NC(=O)[C@@H](Cc2ccccc2)NC[C@]2(O)OC[C@H](O)[C@@H](O[C@@H]3O[C@@H](CO)[C@@H](O)[C@H](O)[C@@H]3O)[C@@H]2O)C(=O)N[C@@H](Cc2ccc(O)c(I)c2)C(=O)N[C@H](Cc2c[nH]c3ccccc23)C(=O)N[C@@H](CCCCN)C(=O)N[C@@H]([C@@H](C)O)C(=O)N1`, the IC50 in test [2] was more than 1000 nM; in test [3] it was 75 nM; in test [4], 1.2 nM; in test [5] (ccl39), 243 nM; in test [6] (cho-k1), more than 10000 nM.

Regarding `C[C@@H](O)[C@H](NC(=O)[C@@H]1CSSC[C@H](NC(=O)[C@@H](Cc2ccccc2)NC(=O)CCS[C@@H]2O[C@@H](CO)[C@H](O)[C@H](O)[C@@H]2O)C(=O)N[C@@H](Cc2ccc(O)c(I)c2)C(=O)N[C@H](Cc2c[nH]c3ccccc23)C(=O)N[C@@H](CCCCN)C(=O)N[C@@H]([C@@H](C)O)C(=O)N1)C(=O)O`, the half-inhibitory concentration (IC50) in test [2] was 482 nM; in test [3] it was 413 nM; in test [5] (ccl39) it was 491 nM; in test [6] (cho-k1), more than 1000 nM.

Regarding `C[C@@H](O)[C@H](CO)NC(=O)[C@@H]1CSSC[C@H](NC(=O)[C@H](Cc2ccccc2)NC[C@]2(O)OC[C@H](O)[C@@H](O)[C@@H]2O)C(=O)N[C@@H](Cc2ccc(O)c(I)c2)C(=O)N[C@H](Cc2c[nH]c3ccccc23)C(=O)N[C@@H](CCCCN)C(=O)N[C@@H]([C@@H](C)O)C(=O)N1`, in test [1] (setting [8]), the ID/g was found to be 8.7%.

For the compound `C[C@@H](O)[C@H](NC(=O)[C@@H]1CSSC[C@H](NC(=O)[C@@H](Cc2ccccc2)NC[C@]2(O)OC[C@H](O)[C@@H](O[C@@H]3O[C@@H](CO)[C@@H](O)[C@H](O)[C@@H]3O)[C@@H]2O)C(=O)N[C@@H](Cc2ccc(O)c(I)c2)C(=O)N[C@H](Cc2c[nH]c3ccccc23)C(=O)N[C@@H](CCCCN)C(=O)N[C@@H]([C@@H](C)O)C(=O)N1)C(=O)O`, the IC50 is 797 nM in test [2]; 210 nM in test [3]; 0.78 nM in test [4]; 757 nM in test [5] (ccl39); more than 10000 nM in test [6] (cho-k1).

In test [1] (tested as the 125I-labelled form), `C[C@@H](O)[C@H](CO)NC(=O)[C@@H]1CSSC[C@H](NC(=O)[C@@H](N)Cc2ccccc2)C(=O)N[C@@H](Cc2ccc(O)c(I)c2)C(=O)N[C@H](Cc2c[nH]c3ccccc23)C(=O)N[C@@H](CCCCN)C(=O)N[C@@H]([C@@H](C)O)C(=O)N1` showed an ID/g of 5.5%.

As for `C[C@@H](O)[C@H](NC(=O)[C@@H]1CSSC[C@H](NC(=O)[C@H](N)Cc2ccccc2)C(=O)N[C@@H](Cc2ccc(O)c(I)c2)C(=O)N[C@H](Cc2c[nH]c3ccccc23)C(=O)N[C@@H](CCCCN)C(=O)N[C@@H]([C@@H](C)O)C(=O)N1)C(=O)O`, the ID/g in test [1] (setting [8]) was determined as 21.2%.

Regarding `C[C@@H](O)[C@H](NC(=O)[C@@H]1CSSC[C@H](NC(=O)[C@@H](Cc2ccccc2)NC(=O)CCS[C@@H]2O[C@@H](CO)[C@@H](O)[C@H](O)[C@@H]2O)C(=O)N[C@@H](Cc2ccc(O)c(I)c2)C(=O)N[C@H](Cc2c[nH]c3ccccc23)C(=O)N[C@@H](CCCCN)C(=O)N[C@@H]([C@@H](C)O)C(=O)N1)C(=O)O`, the IC50 in test [2] was 356 nM; in test [3] it was 310 nM; in test [5] (ccl39), 398 nM; in test [6] (cho-k1), more than 1000 nM.

The compound `C[C@@H](O)[C@H](NC(=O)[C@@H]1CSSC[C@H](NC(=O)[C@@H](Cc2ccccc2)NC[C@H]2O[C@H](O)[C@H](O)[C@@H](O)[C@@H]2O)C(=O)N[C@@H](Cc2ccc(O)c(I)c2)C(=O)N[C@H](Cc2c[nH]c3ccccc23)C(=O)N[C@@H](CCCCN)C(=O)N[C@@H]([C@@H](C)O)C(=O)N1)C(=O)O` displayed an ID/g in test [1] (setting [8]) of 20.5%.

Compound `C[C@@H](O)[C@H](CO)NC(=O)[C@@H]1CSSC[C@H](NC(=O)[C@H](Cc2ccccc2)NC[C@]2(O)OC[C@H](O)[C@@H](O[C@@H]3O[C@@H](CO)[C@@H](O)[C@H](O)[C@@H]3O)[C@@H]2O)C(=O)N[C@@H](Cc2ccc(O)c(I)c2)C(=O)N[C@H](Cc2c[nH]c3ccccc23)C(=O)N[C@@H](CCCCN)C(=O)N[C@@H]([C@@H](C)O)C(=O)N1` showed an ID/g in test [1] (setting [8]) of 5.2%.
